Drawing on ChEMBL document CHEMBL1144391, “New pyrazolo[1',5':1,6]pyrimido[4,5-d]pyridazin-4(3H)-ones as potent and selective PDE5 inhibitors” (Bioorg Med Chem Lett, 2005), this text covers inhibition, IC50 and half-life for 34 compounds.

Data set [1] addresses T1, cGMP-specific 3',5'-cyclic phosphodiesterase (Homo sapiens, UniProt O76074). Description: Percentage inhibition of human Phosphodiesterase 5 at 2 uM (n=2-3). A digest of the protocol: (§1)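 Phosphodiesterase 5 purified from human platelets; activity measured by a two-step cyclic nucleotide phosphodiesterase procedure. Percent inhibition recorded at the single stated concentration.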

Data set [2] concerns the target T2, Phosphodiesterase 6 (Bos taurus) (UniProt P23439+P16586+P11541+P22571+P04972+Q95142). As to the kind of experiment: Percentage inhibition of bovine Phosphodiesterase 6 at 2 uM (n=2-3). The data set is classed as protein assay. Put shortly:
(§2)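 Enzyme purified from bovine retinas; cyclic nucleotide phosphodiesterase activity measured by a two-step procedure. Values are either IC50 or percent inhibition at the single test concentration stated.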

The target of the next data set is Phosphodiesterase 6. Description: Inhibition of bovine Phosphodiesterase 6 (n=2-3). The data set is classed as protein assay, Bos taurus.
The target in data set [3] is T1, cGMP-specific 3',5'-cyclic phosphodiesterase. Description: Inhibition of human Phosphodiesterase 5 (n=2-3).
Data set [4] has the same target. Description: Percentage inhibition of human Phosphodiesterase 5 at 0.2 uM (n=2-3). Put shortly:
as §1

In data set [5] the target is T2, Phosphodiesterase 6 (Bos taurus). As to the kind of experiment: Percentage inhibition of bovine Phosphodiesterase 6 at 0.2 uM (n=2-3). Type of data set: protein assay. A digest of the protocol: as §2
Data set [6] deals with T1, cGMP-specific 3',5'-cyclic phosphodiesterase. Description: Percentage inhibition of human Phosphodiesterase 5 at 20 uM (n=2-3). Put shortly: as §1
The nature of data set [7]: Half-life was observed. The data set is classed as ADME.

Bounds are passed on as bounds.

Turning to `Cc1nn(Cc2ccccc2)c(=O)c2nc(CC3CCCCC3)n3nc(-c4ccccc4)cc3c12`, the inhibition in data set [1] is 33.6%; in data set [2], 19.2%.

Take `Cc1nn(Cc2ccccc2)c(=O)c2nc(CCc3ccccc3)n3nc(-c4ccccc4)cc3c12`: the IC50 on Phosphodiesterase 6 came out at 30000 nM; in data set [3] it was 980 nM.

With `CCC(C)c1nc2c(=O)n(Cc3ccccc3)nc(C)c2c2cc(-c3ccccc3)nn12` (centres undefined), the IC50 in data set [3] came to 34 nM. The inhibition in data set [2] was found to be 42.5%.

In data set [3], `Cc1nn(Cc2ccccc2)c(=O)c2nc(C)n3nc(-c4ccccc4)cc3c12` yielded an IC50 of 160 nM. Moreover, the inhibition in data set [2] is 25%.

For `Cc1nn(Cc2ccccc2)c(=O)c2nc(Cc3ccccc3)n3nc(-c4ccccc4)cc3c12`, the inhibition came to 22.5% in data set [1] and 13.6% in data set [2].

Consider `Cc1nn(-c2ccccc2)c(=O)c2nc(C)n3nc(-c4ccccc4)cc3c12`, for which the inhibition in data set [4] turned out to be 11.9%; in data set [5] it was 3.7%.

For the compound `Cc1nn(Cc2ccccc2)c(=O)c2nc(C)n3nc(-c4ccc([N+](=O)[O-])cc4)cc3c12`, the results for the inhibition in data set [5] and in data set [6] were 14.4% and 65.5%, respectively.

For `Cc1nn(Cc2ccccc2)c(=O)c2nc(CCCC(=O)O)n3nc(-c4ccccc4)cc3c12`, the values for the IC50 (on Phosphodiesterase 6; in data set [3]) were 110 nM and 30 nM, respectively.

`Cc1cccc(-c2nc3c(=O)n(Cc4ccccc4)nc(C)c3c3cc(-c4ccccc4)nn23)c1` came in with a half-inhibitory concentration (IC50) in data set [3] of 75 nM. Moreover, in data set [2], the inhibition was determined as 11.5%.

Take `CSCc1nc2c(=O)n(Cc3ccccc3)nc(C)c2c2cc(-c3ccccc3)nn12`: the IC50 in data set [3] is 100 nM. Moreover, in data set [2], the inhibition stood at 38.1%.

With `Cc1nn(Cc2ccccc2)c(=O)c2nc(C)n3nc(C(C)(C)C)cc3c12`, in data set [1], the inhibition was found to be 31%.

Consider `Cc1nn(Cc2ccccc2)c(=O)c2nc(-c3ccncc3)n3nc(-c4ccccc4)cc3c12`, for which the values for the inhibition in data set [1] and in data set [2] were 69% and -4.8%, respectively.

For the compound `Cc1nn(Cc2ccccc2)c(=O)c2nc(/C=C/C(=O)O)n3nc(-c4ccccc4)cc3c12`, the half-maximal inhibitory concentration (IC50) on Phosphodiesterase 6 was determined as 580 nM; in data set [3], 320 nM.

In data set [3], `CCOCc1nc2c(=O)n(Cc3ccccc3)nc(C)c2c2cc(-c3ccccc3)nn12` gave a half-inhibitory concentration (IC50) of 350 nM. Further, the inhibition in data set [2] was determined as 45%.

Regarding `Cc1nn(Cc2ccc([N+](=O)[O-])cc2)c(=O)c2nc(C)n3nc(-c4ccccc4)cc3c12`, the inhibition worked out at 65.9% in data set [6] and 10.4% in data set [2].

Regarding `Cc1nn(Cc2ccc(N)cc2)c(=O)c2nc(C)n3nc(-c4ccccc4)cc3c12`, the concentration for half-maximal inhibition (IC50) at Phosphodiesterase 6 is 2000 nM; in data set [3], 1100 nM.

For the compound `Cc1nn(Cc2ccccc2)c(=O)c2nc(CC3CCCC3)n3nc(-c4ccccc4)cc3c12`, the inhibition in data set [1] came out at 18.2%; in data set [2] it was 4.2%.

Consider `Cc1ccccc1-c1nc2c(=O)n(Cc3ccccc3)nc(C)c2c2cc(-c3ccccc3)nn12`, for which, in data set [1], the inhibition was 55.1%.

On to `Cc1nn(Cc2ccccc2)c(=O)c2nc(C)n3nc(-c4ccc5c(c4)OCO5)cc3c12`, for which the 50% inhibitory concentration (IC50) on Phosphodiesterase 6 came out at 78000 nM.

On to `Cc1nn(Cc2ccccc2)c(=O)c2nc(CCCCC(=O)O)n3nc(-c4ccccc4)cc3c12`, for which the values for the IC50 (on Phosphodiesterase 6; in data set [3]) were 63 nM and 90 nM, respectively.

Turning to `Cc1nn(Cc2ccccc2)c(=O)c2nc(CCC(=O)O)n3nc(-c4ccccc4)cc3c12`, the concentration for half-maximal inhibition (IC50) at Phosphodiesterase 6 is 590 nM; in data set [3] it was 430 nM.

For `Cc1nn(Cc2ccccc2)c(=O)c2nc(-c3ccccc3)n3nc(-c4ccccc4)cc3c12`, the half-inhibitory concentration (IC50) stood at 2800 nM against Phosphodiesterase 6 and 81 nM in data set [3].

Compound `Cc1nn(Cc2ccccc2)c(=O)c2nc(Cc3ccncc3)n3nc(-c4ccccc4)cc3c12` yielded an IC50 in data set [3] of 450 nM. Besides, the inhibition in data set [2] was 20.4%.

On to `Cc1nn(Cc2cccc(OP(=O)(O)O)c2)c(=O)c2nc(C)n3nc(-c4ccccc4)cc3c12`, for which, in data set [5], the inhibition came out at 28.6%. In data set [3], this compound displayed an IC50 of 230 nM.

Take `Cc1nn(Cc2ccccc2)c(=O)c2nc(-c3cccnc3)n3nc(-c4ccccc4)cc3c12`: in data set [3], the IC50 came to 180 nM. The inhibition in data set [2] was 17.7%.

In data set [3], `CCC(C)c1nc2c(=O)n(Cc3ccccc3)nc(C)c2c2cc(-c3ccccn3)nn12` (centres undefined) had an IC50 of 39 nM. In data set [2], the inhibition amounted to 34.6%.

With `COCc1nc2c(=O)n(Cc3ccccc3)nc(C)c2c2cc(-c3ccccc3)nn12`, the IC50 in data set [3] worked out at 100 nM. In data set [2], the inhibition turned out to be 53.3%.

For `CN1CC(=O)N2[C@H](c3ccc4c(c3)OCO4)c3[nH]c4ccccc4c3C[C@@H]2C1=O`, in data set [7], the half-life is more than 17 h.

Consider `Cc1nn(Cc2ccccc2)c(=O)c2nc(-c3ccccn3)n3nc(-c4ccccc4)cc3c12`, for which the IC50 in data set [3] is 81 nM. For the same compound, the inhibition in data set [2] is 21.3%.

Take `Cc1nn(CC2CCCCC2)c(=O)c2nc(C)n3nc(-c4ccccc4)cc3c12`: the values for the IC50 (against Phosphodiesterase 6; in data set [3]) were 11000 nM and 3100 nM, respectively.

For the compound `Cc1nn(Cc2ccccc2)c(=O)c2nc(C)n3nc(-c4ccccn4)cc3c12`, the 50% inhibitory concentration (IC50) on Phosphodiesterase 6 is 10000 nM; in data set [3] it was 270 nM.

Turning to `Cc1nn(Cc2ccccc2)c(=O)c2nc(C)n3nc(-c4ccc(N)cc4)cc3c12`, in data set [3], the IC50 was 920 nM. Moreover, the inhibition in data set [2] came to 4.5%.

`CCC(C)c1nc2c(=O)n(Cc3cccc(OP(=O)(O)O)c3)nc(C)c2c2cc(-c3ccccc3)nn12` (centres undefined) gave a concentration for half-maximal inhibition (IC50) in data set [3] of 59 nM. Moreover, in data set [2], the inhibition came out at 66.9%.

`CCC(CC)c1nc2c(=O)n(Cc3ccccc3)nc(C)c2c2cc(-c3ccccc3)nn12` yielded an IC50 in data set [3] of 67 nM. Also, the inhibition in data set [2] amounted to 37.4%.
